Test results published in ChEMBL document CHEMBL5223070, “Synthesis and optimisation of P3 substituted vinyl sulfone-based inhibitors as anti-trypanosomal agents” (Bioorg Med Chem, 2020).

What was measured:
[1] = test system: Trypanosoma brucei brucei; assay: Antitrypanosomal activity against Trypanosoma brucei brucei MIT measured after 6 hrs by Alamar blue cell viability assay; assay type: functional, organism-based
In short: (§1)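 Bloodstream-form T. b. brucei MITat1.1 kept in log phase in antibiotic-free HMI-9 with 10% heat-inactivated FBS, 37 °C, 5% CO2. Seeded at 2 × 10⁵ cells/mL with 5 μM–100 pM compound or DMSO alone. Alamar Blue added at 6 h, total incubation 24 h. Absorbance read at 540 and 595 nm. Triplicate. EC50 by four-parameter variable-slope nonlinear regression.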

HaCaT [2] = assay: Growth inhibition of human HaCaT cells assessed as LDH release at 100 uM incubated for 24 hrs by MTT assay; assay type: toxicity, cell-based
In short: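 HaCaT keratinocytes in DMEM with 10% fetal calf serum, seeded at 1x10⁵ cells/mL and grown 24 h. After a PBS wash, cells were exposed 24 h to compound at final 100 μM (from 10 mM DMSO stock, diluted in medium). Medium was then assayed for LDH release at 490/680 nm. Normalised to untreated cells and to lysis buffer (maximum release) as % cytotoxicity. Triplicate wells, three independent experiments.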

HaCaT [3] = assay: Growth inhibition of human HaCaT cells assessed as reduction in cell viability at above 10 uM incubated for 24 hrs by MTT assay
[4] = test system: Trypanosoma brucei brucei; assay: Antitrypanosomal activity against Trypanosoma brucei brucei assessed as reduction in survival; assay type: functional, organism-based; in short: as §1
[5] = Growth inhibition of human HaCaT cells incubated for 24 hrs by MTT assay; assay type: toxicity, cell-based
In short: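 HaCaT cells (mycoplasma-tested) in DMEM with 10% fetal calf serum, seeded at 1x10⁵ cells/mL for 24 h, washed with PBS and then exposed to compound for 24 h. Controls were 0.1% v/v Triton X-100 and untreated cells. MTT (0.5 mg/mL) added for 3 h, formazan dissolved in DMSO and read at 590 nm. GI50 from log(inhibitor) vs normalised response. Triplicate wells, repeated on three separate days.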

Structure (SMILES) | EC50 [1] | growth inhibition (GI) (HaCaT [2]) | growth inhibition (GI) (HaCaT [3]) | IC50 [4] | GI50 at 24 h [5]
O=C(N[C@@H](Cc1ccccc1)C(=O)N[C@H](/C=C/S(=O)(=O)c1ccccc1)CCCCNS(=O)(=O)c1cccc2ccccc12)OCc1ccccc1 | 0.74 µM | – | – | – | –
O=C(N[C@H](/C=C/S(=O)(=O)c1ccccc1)CCCCNS(=O)(=O)c1cccc2ccccc12)[C@H](Cc1ccccc1)NC(=O)N1CCOCC1 | 0.9 µM | – | – | – | –
O=C(N[C@H](/C=C/S(=O)(=O)c1ccccc1)CCCCNS(=O)(=O)c1cccc2ccccc12)[C@H](Cc1ccccc1)n1cc(-c2ccccc2)nn1 | 1.12 µM | – | – | – | –
Cc1ccc(S(=O)(=O)N[C@@H](Cc2ccccc2)C(=O)N[C@H](/C=C/S(=O)(=O)c2ccccc2)CCCCNS(=O)(=O)c2cccc3ccccc23)cc1 | 0.99 µM | – | – | – | –
CN1CCN(C(=O)N[C@@H](Cc2ccccc2)C(=O)N[C@H](/C=C/S(=O)(=O)c2ccccc2)CCCCNS(=O)(=O)c2cccc3ccccc23)CC1 | 1.19 µM | Not Determined(Insoluble) | Toxic | 1.18 µM | 28.7 µM
[N-]=[N+]=N[C@@H](Cc1ccccc1)C(=O)N[C@H](/C=C/S(=O)(=O)c1ccccc1)CCCCNS(=O)(=O)c1cccc2ccccc12 | > 5 µM | – | – | – | –
N[C@@H](Cc1ccccc1)C(=O)N[C@H](/C=C/S(=O)(=O)c1ccccc1)CCCCNS(=O)(=O)c1cccc2ccccc12 | 3.43 µM | – | – | – | –
CC(C)(C)NC(=O)N[C@@H](Cc1ccccc1)C(=O)N[C@H](/C=C/S(=O)(=O)c1ccccc1)CCCCNS(=O)(=O)c1cccc2ccccc12 | > 5 µM | – | – | – | –
O=C(N[C@@H](Cc1ccccc1)C(=O)N[C@H](/C=C/S(=O)(=O)c1ccccc1)CCCCNS(=O)(=O)c1cccc2ccccc12)c1ccncc1 | 0.71 µM | – | – | – | –
CCCCCCc1cn([C@@H](Cc2ccccc2)C(=O)N[C@H](/C=C/S(=O)(=O)c2ccccc2)CCCCNS(=O)(=O)c2cccc3ccccc23)nn1 | 1.05 µM | – | – | – | –
CCCCNC(=O)N[C@@H](Cc1ccccc1)C(=O)N[C@H](/C=C/S(=O)(=O)c1ccccc1)CCCCNS(=O)(=O)c1cccc2ccccc12 | 0.64 µM | – | – | – | –
O=C1N[C@@H](CCCCNS(=O)(=O)c2cccc3ccccc23)[C@@H](CS(=O)(=O)c2ccccc2)N[C@H]1Cc1ccccc1 | > 5 µM | – | – | – | –
COc1cc(Br)c(S(=O)(=O)NCCCC[C@@H](/C=C/S(=O)(=O)c2ccccc2)NC(=O)[C@H](Cc2ccccc2)NC(=S)Nc2ccc(C(F)(F)F)cc2)cc1OC | 0.39 µM | Not Determined(Insoluble) | Toxic | 0.41 µM | –
O=C(N[C@@H](Cc1ccccc1)C(=O)N[C@H](/C=C/S(=O)(=O)c1ccccc1)CCCCNS(=O)(=O)c1cccc2ccccc12)c1ccc(C(F)(F)F)cc1 | 0.24 µM | Not Determined(Insoluble) | Toxic | 0.242 µM | –
O=C(Nc1ccccc1)N[C@@H](Cc1ccccc1)C(=O)N[C@H](/C=C/S(=O)(=O)c1ccccc1)CCCCNS(=O)(=O)c1cccc2ccccc12 | 0.15 µM | Not Determined(Insoluble) | Toxic | 0.144 µM | –
O=C(Cc1ccc2c(c1)OCO2)N[C@@H](Cc1ccccc1)C(=O)N[C@H](/C=C/S(=O)(=O)c1ccccc1)CCCCNS(=O)(=O)c1cccc2ccccc12 | 0.8 µM | – | – | – | –
O=C(N[C@H](/C=C/S(=O)(=O)c1ccccc1)CCCCNS(=O)(=O)c1cccc2ccccc12)[C@H](Cc1ccccc1)NC(=S)Nc1ccccc1 | 0.48 µM | – | – | – | –
O=C(N[C@H](/C=C/S(=O)(=O)c1ccccc1)CCCCNS(=O)(=O)c1cccc2ccccc12)[C@H](Cc1ccccc1)NC(=S)Nc1ccc(C(F)(F)F)cc1 | 0.22 µM | Not Determined(Insoluble) | Toxic | 0.22 µM | –
